Assay results as given in ChEMBL document CHEMBL4251707, “Stereochemical Structure Activity Relationship Studies (S-SAR) of Tetrahydrolipstatin” (ACS Med Chem Lett, 2018).
pIC50: −log10 of the molar value.

Experiments:
Format in all cases: cell-based
NCI-H460 = experiment: Cytotoxicity against human H460 cells assessed as reduction in cell viability after 72 hrs by MTT assay; details: NCI-H460, 72 h
Method in brief: (§1)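 Cells plated at 5 × 10^3 cell/well and grown 12 to 16 h, then exposed to compound for 72 h over 0.1 nM to 100 μM, with untreated wells as controls. Viability was read by MTT as absorbance at 570 nm.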

MDA-MB-231 [1] = experiment: Cytotoxicity against human MDA-MB-231 cells assessed as reduction in cell viability after 72 hrs by MTT assay; details: MDA-MB-231, 72 h; method in brief: as §1
MCF7 = experiment: Cytotoxicity against human MCF7 cells assessed as reduction in cell viability after 72 hrs by MTT assay; details: MCF7, 72 h; method in brief: as §1
MDA-MB-231 [2] = experiment: Cytotoxicity against human MDA-MB-231 cells assessed as reduction in cell viability

Row | SMILES | pIC50 (NCI-H460) | pIC50 (MDA-MB-231 [1]) | pIC50 (MCF7) | pIC50 (MDA-MB-231 [2])
1 | CCCCCCCCCCC[C@@H](C[C@H]1OC(=O)[C@@H]1CCCCCC)OC(=O)[C@H](CC(C)C)NC=O | < 4.00 | < 4.00 | < 4.00 | –
2 | CCCCCCCCCCC[C@H](C[C@@H]1OC(=O)[C@H]1CCCCCC)OC(=O)[C@H](CC(C)C)NC=O | < 4.00 | < 4.00 | < 4.00 | –
3 | CCCCCCCCCCC[C@H](C[C@H]1OC(=O)[C@@H]1CCCCCC)OC(=O)[C@H](CC(C)C)NC=O | < 4.00 | < 4.00 | < 4.00 | –
4 | CCCCCCCCCCC[C@H](C[C@@H]1OC(=O)[C@H]1CCCCCC)OC(=O)[C@@H](CC(C)C)NC=O | < 4.00 | < 4.00 | < 4.00 | –
5 | CCCCCCCCCCC[C@@H](C[C@@H]1OC(=O)[C@H]1CCCCCC)OC(=O)[C@@H](CC(C)C)NC=O | < 4.00 | < 4.00 | < 4.00 | –
6 | CCCCCCCCCCC[C@@H](C[C@@H]1OC(=O)[C@H]1CCCCCC)OC(=O)[C@H](CC(C)C)NC=O [ORLISTAT] | < 4.00 | < 4.00 | < 4.00 | 4.89
7 | CC[C@@]1(O)C(=O)OCc2c1cc1n(c2=O)Cc2cc3ccccc3nc2-1 [CAMPTOTHECIN] | 6.96 | 6.27 | 6.80 | –
8 | CCCCCCCCCCC[C@@H](C[C@H]1OC(=O)[C@@H]1CCCCCC)OC(=O)[C@@H](CC(C)C)NC=O | < 4.00 | < 4.00 | < 4.00 | –
9 | CCCCCCCCCCC[C@H](C[C@H]1OC(=O)[C@@H]1CCCCCC)OC(=O)[C@@H](CC(C)C)NC=O | < 4.00 | < 4.00 | < 4.00 | –
